The list is not random: actives were taken first. Their share in the collection is about 3.2%.
GASC-1 inh: inhibitors of human GASC-1 (JMJD2C) demethylase. Q9H3R0. GST-JMJD2C(1-420) H3K9me3 demethylation, DELFIA europium. inhibition, % at 2.35 µM. hit rate 0.069% among 330,000. AID 2099;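 active = more than half of a compound's replicate wells show inhibition beyond 50%, single wells judged on their own value; inconclusive = some, but no more than half, of replicates pass 50% inhibition; inactive = no replicate passes 50% inhibition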;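 also: signal counts dimethyl H3K9 product captured on neutravidin plate; 0% = median of DMSO wells and 100% = 0.3 times that DMSO median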
Target sequence (Q9H3R0 1-420 limits assumed): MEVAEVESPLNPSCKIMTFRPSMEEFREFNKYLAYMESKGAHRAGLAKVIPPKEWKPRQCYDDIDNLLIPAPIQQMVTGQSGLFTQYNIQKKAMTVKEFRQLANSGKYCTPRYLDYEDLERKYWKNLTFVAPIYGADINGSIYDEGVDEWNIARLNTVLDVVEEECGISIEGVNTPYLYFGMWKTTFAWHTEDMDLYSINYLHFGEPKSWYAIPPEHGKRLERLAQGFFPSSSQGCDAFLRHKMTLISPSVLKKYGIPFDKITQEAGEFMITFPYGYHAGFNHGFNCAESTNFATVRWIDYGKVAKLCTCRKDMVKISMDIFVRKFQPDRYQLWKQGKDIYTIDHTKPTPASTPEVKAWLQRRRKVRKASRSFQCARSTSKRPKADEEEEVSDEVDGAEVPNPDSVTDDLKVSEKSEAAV
NR2E3 ag-1: activates human NR2E3 receptor; AID 602229; inhibition of corepressor binding, % at 3.98 µM; CHO-S Gal4-NCOR/VP16-NR2E3 two-hybrid, luciferase; hit rate 0.35% among 360,000;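 active = inhibition above the mean of all tested compounds plus 3 SD, cut at about 70% in these data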;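 also: 0% = DMSO with NR2E3 transfected cells and 100% = cells lacking NR2E3 construct; higher means lower luciferase signal from less NR2E3 corepressor binding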
DAX1 inh-1: DAX1 (NR0B1) inhibition, primary screen; hit rate 1.1% among 370,000; inhibition, % at 6.8 µM; HEK293T StAR-luciferase reporter, SF-1/DAX-1 repression relief;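 active = inhibition above the mean over all tested compounds plus 3 SD, cut at about 3.6% in these data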;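 also: 0% = DAX-1 cells with DMSO and 100% = cells lacking DAX-1 with DMSO; higher inhibition means more luminescence from relief of DAX-1 repression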
DAX1 inh-2: inhibits human nuclear receptor DAX1. HEK293 Gal4-DAX1 luciferase reporter, luminescence. inhibition, % at 6.75 µM. AID 504766. hit rate 0.99% among 340,000. P51843;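 active = inhibition above the mean over all tested compounds plus 3 SD, cut at about 4.2% in these data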;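 also: 0% = DAX1-transfected cells with DMSO and 100% = empty-vector control cells with DMSO; inhibition shows as a rise in luminescence from relieved DAX1 repression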
SMARCA2 activ: SMARCA2 function activation, primary screen | MG213 cells, MMTV-luciferase reporter, dexamethasone, overnight | activation, % at 9.1 µM | hit rate 1% among 370,000 | AID 652017; in the data active = activation above about 7.8%;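 also: 0% = vehicle wells and 100% = reference activator wells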
NR2E3 ag-2: activates human photoreceptor nuclear receptor NR2E3 | inhibition of corepressor binding, % at 4.78 µM | AID 2300 | hit rate 0.12% among 320,000 | Q9Y5X4 | GST-NR2E3/biotin-RetCOR TR-FRET, 1536-well;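 active = percent inhibition above the cutoff of mean plus 3 SD of all tested compounds, set per screening campaign, cut at about 20% in these data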;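 also: 0% = DMSO wells and 100% = biotin wells as full block of FRET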
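Test system: GST-NR2E3 and biotin-RetCOR proteins | Quantity: 1.35 nM GST-tagged NR2E3 final | Medium: Tris pH 7.5 | Also added: 7 nM biotin-RetCOR | Dosing: Compound at 4.8 µM, single dose | Timing: 5 h at 4 °C | Detection: Time-resolved FRET | Read-out basis: Percent inhibition | Benchmarks: Biotin wells as high control, 0.6% DMSO wells as low control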
NR2E3 ag conf: NR2E3 agonism confirmed in two-hybrid assay. inhibition, % at 3.98 µM. CHO-S mammalian two-hybrid NR2E3-NCOR, luciferase luminescence. shares compounds with NR2E3 ag-1. hit rate 51% among 2,300;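 active = average inhibition above a cutoff equal to the mean inhibition of all tested compounds plus one SD, cut at about 70% in these data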;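 also: 0% = DMSO in NR2E3 cells and 100% = DMSO in cells lacking NR2E3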
VP16 counter: GAL4-VP16 reporter inhibition in NR2E3 agonist counterscreen; shares compounds with NR2E3 ag-1; CHO-S GAL4-VP16 luciferase reporter, luminescence; inhibition, % at 3.98 µM; hit rate 29% among 2,300; AID 624379;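 active = mean inhibition above a cutoff equal to the average over all tested compounds plus one standard deviation, cut at about 70% in these data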;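 also: luciferase from a UAS reporter driven by GAL4-VP16 transactivation; 0% = DMSO with VP16-transfected cells and 100% = DMSO with cells lacking VP16; higher means less reporter light so more repression of VP16 activity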
An asterisk follows results filed as active.

Results for CC1CCCCN1C(=O)c1cc(-c2ccc(Cl)c(Cl)c2)on1 (stereo not given) ?
GASC-1 inh: 2.0; NR2E3 ag-1: -91.0; DAX1 inh-1: 0.4; DAX1 inh-2: 1.3; SMARCA2 activ: 2.2; NR2E3 ag-2: 0.3

Results for CCCOc1ccc(Br)cc1CSC(=N)N ?
GASC-1 inh: -3.4; NR2E3 ag-1: 51.3; DAX1 inh-1: -2.7; DAX1 inh-2: -2.8; SMARCA2 activ: -5.8; NR2E3 ag-2: -0.6; NR2E3 ag conf: 45.8; VP16 counter: 49.5

How did Cc1ccc(-n2ncc3c2CCCC3NC(=O)c2ocnc2C)cc1C (stereo not given) do in these assays?
GASC-1 inh: -1.7; NR2E3 ag-1: 100.9*; DAX1 inh-1: -8.6; DAX1 inh-2: -2.9; SMARCA2 activ: -4.5; NR2E3 ag-2: 1.6; NR2E3 ag conf: 90.4*; VP16 counter: 79.9*

How did Cc1ccc(SCCNC(=S)Nc2cc(C)cc(C)c2)cc1 do in these assays?
GASC-1 inh: 0.1; NR2E3 ag-1: 55.0; DAX1 inh-1: -0.6; DAX1 inh-2: 0.5; SMARCA2 activ: 0.4; NR2E3 ag-2: -0.3; NR2E3 ag conf: 18.9; VP16 counter: 29.0

How did O=S1(=O)N[C@H](Cc2ccccc2)COc2cccc(N3CCC[C@H]3CO)c21 do in these assays?
NR2E3 ag-1: -22.4; DAX1 inh-1: -0.3; SMARCA2 activ: -2.9

Results for Cc1nc2ccccc2n1CCc1ccccc1 ?
GASC-1 inh: 6.2; NR2E3 ag-1: -4.3; DAX1 inh-1: -0.5; DAX1 inh-2: -0.3; SMARCA2 activ: -1.0; NR2E3 ag-2: -2.6

How did O=C1NC(=S)SC1=Cc1ccccc1Cl do in these assays?
NR2E3 ag-1: 66.9; DAX1 inh-1: 0.4; DAX1 inh-2: 0.8; SMARCA2 activ: -2.7; NR2E3 ag conf: 79.0*; VP16 counter: 73.0*

What do the screens show for `COc1ccc(/C(C)=N/NC(=S)NCCc2ccccc2)cc1`?
GASC-1 inh: -0.4; NR2E3 ag-1: 70.1; DAX1 inh-1: -0.4; DAX1 inh-2: 2.3; SMARCA2 activ: -3.2; NR2E3 ag-2: 1.1; NR2E3 ag conf: 1.6; VP16 counter: 1.0

What do the screens show for `COc1ccc(/C(C)=N/NC(=S)NCc2ccco2)cc1`?
GASC-1 inh: 2.4; NR2E3 ag-1: 47.5; DAX1 inh-1: -0.7; DAX1 inh-2: 0.0; SMARCA2 activ: -4.0; NR2E3 ag-2: -1.3; NR2E3 ag conf: 3.6; VP16 counter: -9.8

How did COc1cccc(NC(=O)Nc2ccncc2)c1 do in these assays?
GASC-1 inh: 1.0; NR2E3 ag-1: -17.0; DAX1 inh-1: -0.5; DAX1 inh-2: 0.4; SMARCA2 activ: -1.4; NR2E3 ag-2: 0.6

What do the screens show for `Fc1ccc(-c2cc(-c3nnc4sc(Cc5cccs5)nn34)[nH]n2)cc1`?
DAX1 inh-1: -1.1; SMARCA2 activ: -0.2

How did C=CCN(CC#Cc1ccccc1)CC1CC1 do in these assays?
DAX1 inh-1: -0.2; SMARCA2 activ: -3.5

What do the screens show for `CC1(C)CC(=O)C2=C(C1)c1c(ccc3ccccc13)NC2c1cc([N+](=O)[O-])cc([N+](=O)[O-])c1O` (stereo not given)?
GASC-1 inh: 12.7; NR2E3 ag-1: 57.4; DAX1 inh-1: 0.8; DAX1 inh-2: 0.5; SMARCA2 activ: -7.1; NR2E3 ag-2: 0.0; NR2E3 ag conf: 98.4*; VP16 counter: 60.6

What do the screens show for `Cc1c(NC(=O)C2CCCN(S(=O)(=O)c3ccc(F)cc3)C2)c(=O)n(-c2ccccc2)n1C` (stereo not given)?
DAX1 inh-1: -0.2; SMARCA2 activ: -1.1

What do the screens show for `COC(=O)Cc1c(C)nc2nc(-c3ccc(OC)cc3)[nH]n2c1=O`?
GASC-1 inh: 14.1; NR2E3 ag-1: -10.5; DAX1 inh-1: -0.3; DAX1 inh-2: 1.1; SMARCA2 activ: -0.5; NR2E3 ag-2: -1.6

What do the screens show for `COc1ccc(CN2C3=N[C@H](c4ccccc4)CC(=O)N3/C(=C\c3ccccc3)C2c2ccco2)c(OC)c1` (stereo not given in full)?
DAX1 inh-1: 0.1; SMARCA2 activ: -1.5

Assay outcomes (PubChem BioAssay)
